B2AR ag: human beta-2 adrenergic receptor agonism by FAP | Am2.2-beta2AR cells, FAP receptor internalization, flow cytometry | response, % (concentration not given with the values) | 340,000 tested, 0.43% active;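 active means response above a set limit, near 3 SD of response in nonfluorescent compounds, cut at about 42% in these data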
Target sequence (P07550 whole entry, looked up): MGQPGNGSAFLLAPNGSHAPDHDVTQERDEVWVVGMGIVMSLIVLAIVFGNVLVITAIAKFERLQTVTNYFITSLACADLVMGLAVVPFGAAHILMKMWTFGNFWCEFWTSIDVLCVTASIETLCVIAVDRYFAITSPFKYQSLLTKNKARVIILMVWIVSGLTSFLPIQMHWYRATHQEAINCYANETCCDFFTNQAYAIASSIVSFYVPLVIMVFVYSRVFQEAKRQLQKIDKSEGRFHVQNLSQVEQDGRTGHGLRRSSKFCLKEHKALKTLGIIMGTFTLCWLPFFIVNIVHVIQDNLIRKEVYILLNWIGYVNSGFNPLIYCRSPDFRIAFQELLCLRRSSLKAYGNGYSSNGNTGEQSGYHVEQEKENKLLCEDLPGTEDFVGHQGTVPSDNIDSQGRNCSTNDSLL
L929 necroptosis: blocks zVAD induced death of L929 cells; AID 1377; viability rescue, % at 10 µM; 220,000 tested, 0.38% active; L929 zVAD necroptosis rescue, ATP luminescence, 24 h; with zVAD 60 µM;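 active means activation, scaled between plate controls, above about 75%, limit read from the data; inactive means activation under that limit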;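 further: 0% = zVAD with DMSO and 100% = DMSO alone without zVAD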
MDM2 E3 inh: blocks human Mdm2 ubiquitin ligase activity | Q00987 | cell-based MDM2 ubiquitination luciferase reporter, 2 h; 0 = plate control, 100 = twice control, blank-subtracted | signal enhancement, % at 5 µM | 210,000 tested, 0.11% active;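 active means signal enhancement of 30% or more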;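 further: luminescence tracks abundance of the self-degrading MDM2-luciferase fusion protein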
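Material: Stable MDM2–luciferase fusion reporter cells | Amount: 2000 cells seeded into each well | Dosing: One concentration, 5 µM, with 0.2% DMSO | Incubation: 4 h cell settling then 2 h compound exposure, 37 °C | Measured by: Luciferase luminescence | Read-out basis: % enhancement relative to plate controls after blank subtraction | Benchmarks: Control and blank well means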
TNF necrop inh: inhibitors of TNF-alpha induced necroptosis in Jurkat FADD-/- cells. 220,000 tested, 0.068% active. activation (protection from cell death), % at 10 µM. Jurkat FADD-/- TNF necroptosis rescue, ATP luminescence, 24 h; 0 = TNF only, 100 = no-TNF cells;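 active means activation, meaning protection from cell death, of at least 50% relative to plate controls; inactive means activation below 50%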;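 further: necroptosis triggered by 40 ng/mL TNF-alpha added together with compound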
Dynein transport: dynein cargo transport inhibition. 3617.4 mouse cells, GR-EGFP nuclear translocation imaging; test concentration mostly 20 µM; stimulated with dexamethasone, 1 µM; active compounds read low. z-score, hits read low. 220,000 tested, 0.47% active. AID 1381;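 active means plate z-score of nuclear minus cytoplasmic receptor signal below a set negative limit, without overly bright fluorescence or cell loss, cut at about -3.5 in these data, passing the limit was not always enough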;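 further: z-score of nuclear minus cytoplasmic ring GR-EGFP intensity difference per well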
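Buffer or medium: Induction medium lacking tetracycline, stripped serum | Also added: Dexamethasone agonist, 1.0 µM final, for 30 min | Timing: 48 h induction, 1 h compound, 30 min dex at 37 °C | Detection: Formaldehyde fixation, Hoechst nuclear stain, 10x automated fluorescence imaging | Measure: Nuclear versus cytoplasmic GR-EGFP signal, averaged per well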
Beta2AR ag CP1: activates human beta-2 adrenergic receptor. shares compounds with B2AR ag. Am2.2-beta2AR cells, FAP surface receptor, flow cytometry; active compounds read low. percent response (surface receptor), % at 10 µM. 1,100 tested, 25% active;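 active means surface receptor percent response at or below 58%, roughly 3 SD from nonfluorescent compounds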
FAP fluor counter: counter-screen for beta-2AR agonists: fluorescence in Am2.2 cells; 1,100 tested, under 10 active; calls only at 10 µM; shares compounds with B2AR ag; FAP fluorogen flow cytometry, fluorescence counterscreen; active compounds read low;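 active means percent response below a set limit in fluorescence channel 1 and below 50% in channel 8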
* = called active by the depositor; i = inactive; . = no result given. In the library only some 0.97% were active in any assay of this set; here they are far more common.

SMILES	B2AR ag	L929 necroptosis	MDM2 E3 inh	TNF necrop inh	Dynein transport	Beta2AR ag CP1	FAP fluor counter
O=C(CC1Oc2ccccc2NC1=O)NCCc1ccccc1 (stereo unspecified)	44*	0	-12	0	0.14	98	i
CO/N=C/c1ccc(Sc2ccc(C)cc2)c([N+](=O)[O-])c1	7	0	-6	0	0.57	.	.
Cc1ccc(C(=O)c2ccccc2C(=O)OCC(=O)N2C(C)CCCC2C)cc1 (stereo unspecified)	4	.	.	.	.	123	i
COc1cc(/C=N/NC2=NCCCCC2)ccc1O	-3	0	-10	1	0.31	.	.
O=C(c1ccc(Cl)c(Cl)c1)c1cnc(Nc2ccccc2)s1	1	0	-5	2	-0.1	.	.
COC(=O)c1cc2c(ccn2-c2ccc(F)cc2)n1Cc1cccc(OC)c1	-24	1	-5	2	0.16	.	.
N#C/C(=C\c1ccco1)C(=O)NCc1ccccc1	0	1	-3	5	-0.74	.	.
O=C1C=C(O)CC(c2ccc(Cl)c(Cl)c2)C1 (stereo unspecified)	1	0	1	1	0.21	.	.
COc1ccc(CNCCC(c2ccc(OC(C)C)cc2)c2ccccc2OC)cc1OC (stereo unspecified)	12	.	.	.	.	105	i
CCN(C(=O)c1ccc(NC(C)=O)cc1)c1ccccc1C	-16	0	-9	0	-0.31	.	.
Fc1ccc(Sc2nc(-c3ccccc3)nnc2C(F)(F)F)cc1	44*	39	20	-23	-2.1	21*	i
O=C(NCc1cccnc1)c1ccccc1[N+](=O)[O-]	8	1	-9	1	0.37	.	.
COC(=O)c1ccc(/C=C2\CCn3c2nc2cc(C(=O)O)ccc2c3=O)cc1	9	.	.	.	.	.	.
CCOC(=O)C1CCN(C(=O)c2ccc3c(Cl)c4c(nc3c2)CCCC4)CC1	9	.	.	.	.	.	.
O=C(Nc1ccccc1C(=O)N1CCCCC1)c1cccc(S(=O)(=O)N2CCOCC2)c1	-1	1	-14	-1	-0.9	.	.
O=C(Nc1cccc(-c2nc3ccccc3s2)c1)c1cccs1	52*	1	7	3	0.12	46*	i
COc1ccc(C(C)=O)cc1COC(=O)c1ccc2ccccc2n1	2	1	-1	2	0.031	.	.
CCCCn1c(N)c(N(CC)C(=O)c2ccc3c(c2)S(=O)(=O)c2ccccc2C3=O)c(=O)[nH]c1=O	55*	0	12	-4	5.5	112	i
CC12CCC(O)CC1=CCC1C2CCC2(C)C(c3ccn[nH]3)CCC12 (stereo unspecified)	44*	.	.	.	.	67	i
COC(=O)c1ccc(C(C(=O)NC2CCCCC2)N(Cc2ccc(F)cc2)C(=O)Cc2cccs2)cc1 (stereo unspecified)	6	1	-3	-1	-0.77	.	.
COc1ccccc1C(CCNCc1ccc(N(C)C)cc1)c1ccc(OC(C)C)cc1 (stereo unspecified)	65*	.	.	.	.	62	i
COc1ccc(CCNC(=O)CC(=O)N/N=C/c2ccc(C(=O)O)cc2)cc1OC	14	.	.	.	.	.	.
CCOC(=O)c1ccc(NC(=O)Nc2ccon2)cc1	44*	0	-2	-21	-0.61	61	i
O=C1Nc2cccnc2Sc2ccccc21	-1	0	2	-1	0.47	.	.
COc1ccc(Cl)c2sc(N(CCN(C)C)C(=O)c3ccc4c(c3)OCCO4)nc12	44*	.	.	.	.	128	i
SMILES	B2AR ag	L929 necroptosis	MDM2 E3 inh	TNF necrop inh	Dynein transport	Beta2AR ag CP1	FAP fluor counter
CCC(=O)N1CCc2cc(Br)cc(S(=O)(=O)N(C)c3ccc(OC)cc3)c21	101*	.	.	.	.	19*	i
Cn1cc(C(C[N+](=O)[O-])c2ccccc2)c2ccccc21 (stereo unspecified)	4	.	.	.	.	.	.
O=C1CC(C(=O)Nc2ccc(C(=O)N3CCOCC3)cc2)C2(CCCCC2)O1 (stereo unspecified)	52*	0	6	-1	1.1	136	i
O=C(Nc1cccc(Cl)c1)Nc1sccc1-c1nc2ccccc2s1	66*	1	-9	1	-0.18	116	i
CCCCN(CCCC)c1nc2ccccc2nc1NS(=O)(=O)c1ccc(NC(C)=O)cc1	119*	1	-15	0	-0.43	28*	i
CCOC(=O)c1c(NC(=S)Nc2ccc(OC)cc2)sc2c1CCCCC2	10	0	2	1	-0.78	.	.
CC1(C)CC(Cc2cccc(C(F)(F)F)c2)N(C(=O)OC(C)(C)C)C1 (stereo unspecified)	.	.	.	.	.	111	i
O=C(Nc1ccc(-c2cn3c(n2)SCC3)cc1)c1ccco1	12	1	-22	-3	-0.32	.	.
Cc1nn(Cc2ccccc2)c(N)c1-c1ccccc1	50*	1	-8	-1	-0.77	101	i
N=c1c2c(ncn1CCCO)Oc1c(ccc3ccccc13)C2c1ccccc1 (stereo unspecified)	18	-1	-26	-17	1.5	.	.
CCC1CCCCN1S(=O)(=O)c1ccc(NC(=O)c2ccncc2)cc1 (stereo unspecified)	1	.	.	.	.	.	.
Cc1cc(Cl)c2oc(C(=O)N3CCN(c4ccncc4)CC3)c(C)c2c1	65*	.	.	.	.	65	i
c1cncc(-c2nc(N3CCOCC3)c3ccccc3n2)c1	-9	10	-22	-3	-0.46	.	.
CCOc1ccc(CN2C(=O)CC(=O)N(S(=O)(=O)c3ccc(OCC)cc3)C2=O)cc1	4	0	-4	4	-0.48	.	.
CCOC(=O)C(=O)N1CCC(Cc2ccccc2)CC1	4	-1	-4	1	-1.1	.	.
CCN(Cc1ccccc1)C(=O)CSc1nc(C)cc(=O)[nH]1	4	1	-4	-1	-0.034	.	.
Cn1c(SCC(=O)N/N=C/C=C/c2ccco2)nc2ccccc21	-12	0	2	0	-0.29	98	i
CCN(CC)S(=O)(=O)c1cc(NC(=O)c2cc([N+](=O)[O-])ccc2N2CCOCC2)ccc1C	-1	.	.	.	.	.	.
Cc1ccc(C(=O)Nc2cccc(C(F)(F)F)c2)cc1Nc1cncnc1	-2	.	.	.	.	.	.
O=C(Nc1cccc(-c2nc3ncccc3o2)c1)c1sc2cc(Cl)ccc2c1Cl	42*	0	-14	0	0.17	12*	i
CN(C(=O)c1ccc(NC(=O)Cc2cccc(NC(=O)C3CCN(C(=O)C4CC4)CC3)c2)cc1)C1CC1	-6	.	.	.	.	117	i
O=C(CSc1nc2c(c(=O)n1-c1ccc(Cl)cc1)SCC2)N1CCOCC1	-7	-1	-4	0	2.3	.	.
